# Results as given in ChEMBL document CHEMBL4699426, “A practical synthesis of amino limonin/deoxylimonin derivatives as effective mitigators against inflammation and nociception” (2020).
# Experiments:
# Mus musculus [1] = test: Analgesic activity in mouse model of acetic-acid-induced writhing assessed as inhibition of writhing numbers at 200 mg/kg, po pretreated with compound followed by acetic acid challenge and measured after 30 mins relative to control; assay type: functional; settings: 0.5 h
# Outline: (§1)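 Acetic acid writhing in mice. Oral dosing (70 mg/kg test compounds or limonin; 200 mg/kg aspirin); vehicle controls got 0.5% CMC-Na. 30 min later 0.6% acetic acid, 10 ml/kg i.p. Each animal held in its own box and observed for 15 min; writhing and stretching counted; result as percent change from vehicle writhing controls.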
# Mus musculus [2] = test: Antiinflammatory activity in ICR mouse model of carrageenan-induced paw edema assessed as paw edema inhibition rate at 50 mg/kg, po pretreated with compound followed by carrageenan challenge and measured after 1 hr post-treatment by dial thickness gage; assay type: functional
# Outline: (§2)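 ICR male mice, 8 per group, randomized, acclimated at least one week, 12 h light/dark, 22 ± 1 °C. Dosed intragastrically at 25, 50 or 100 mg/kg; indomethacin 22 mg/kg i.g. as reference; olive oil as vehicle. 30 min later, 1% fresh carrageenan in saline injected subplantar into right hind paw. Paw thickness read by dial gauge before injection and at 1, 2, 3 and 4 h; percent increase over pre-injection value.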
# Mus musculus [3] = test: Antiinflammatory activity in mouse model of xylene-induced ear swelling assessed as inhibition of swelling by measuring weight of the ear at 100 mg/kg, ig pretreated for 90 mins followed by xylene challenge and measured after 30 mins relative to control; assay type: functional; settings: po, 2 h, time 120 min
# Outline: (§3)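 Xylene ear swelling in mice. Test compounds 100 mg/kg i.g., naproxen 150 mg/kg i.g., all suspended in 0.5% CMC-Na; vehicle group got CMC-Na alone. 90 min after dosing, 25 ul xylene applied to both surfaces of right ear; left ear unstimulated. Killed 30 min later; 8 mm punches from both ears weighed; swelling taken against left ear weight.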
# Mus musculus [4] = test: Antiinflammatory activity in ICR mouse model of carrageenan-induced paw edema assessed as paw edema inhibition rate at 50 mg/kg, po pretreated with compound followed by carrageenan challenge and measured after 3 hrs post-treatment by dial thickness gage; assay type: functional; outline: as §2
# Mus musculus [5] = test: Analgesic activity in mouse model of acetic-acid-induced writhing assessed as inhibition of writhing numbers at 70 mg/kg, po pretreated with compound followed by acetic acid challenge and measured after 30 mins relative to control; assay type: functional; settings: 0.5 h; outline: as §1
# Mus musculus [6] = test: Antiinflammatory activity in ICR mouse model of carrageenan-induced paw edema assessed as paw edema inhibition rate at 50 mg/kg, po pretreated with compound followed by carrageenan challenge and measured after 2 hrs post-treatment by dial thickness gage; assay type: functional; outline: as §2
# Mus musculus [7] = species: Mus musculus; test: animal or person; settings: po, 2 h, read-out: INH
# Mus musculus [8] = test: Antiinflammatory activity in ICR mouse model of carrageenan-induced paw edema assessed as paw edema inhibition rate at 22 mg/kg, po pretreated with compound followed by carrageenan challenge and measured after 1 hr post-treatment by dial thickness gage; assay type: functional; outline: as §2
# Mus musculus [9] = test: Antiinflammatory activity in ICR mouse model of carrageenan-induced paw edema assessed as paw edema inhibition rate at 22 mg/kg, po pretreated with compound followed by carrageenan challenge and measured after 4 hrs post-treatment by dial thickness gage; assay type: functional; outline: as §2
# Mus musculus [10] = test: Antiinflammatory activity in ICR mouse model of carrageenan-induced paw edema assessed as paw edema inhibition rate at 22 mg/kg, po pretreated with compound followed by carrageenan challenge and measured after 2 hrs post-treatment by dial thickness gage; assay type: functional; outline: as §2
# Mus musculus [11] = test: Antiinflammatory activity in ICR mouse model of carrageenan-induced paw edema assessed as paw edema inhibition rate at 22 mg/kg, po pretreated with compound followed by carrageenan challenge and measured after 3 hrs post-treatment by dial thickness gage; assay type: functional; outline: as §2
# Mus musculus [12] = test: Antiinflammatory activity in ICR mouse model of carrageenan-induced paw edema assessed as paw edema inhibition rate at 25 mg/kg, po pretreated with compound followed by carrageenan challenge and measured after 2 hrs post-treatment by dial thickness gage; assay type: functional; outline: as §2
# Mus musculus [13] = test: Antiinflammatory activity in ICR mouse model of carrageenan-induced paw edema assessed as paw edema inhibition rate at 25 mg/kg, po pretreated with compound followed by carrageenan challenge and measured after 3 hrs post-treatment by dial thickness gage; assay type: functional; outline: as §2
# Mus musculus [14] = test: Antiinflammatory activity in ICR mouse model of carrageenan-induced paw edema assessed as paw edema inhibition rate at 100 mg/kg, po pretreated with compound followed by carrageenan challenge and measured after 4 hrs post-treatment by dial thickness gage; assay type: functional; outline: as §2
# Mus musculus [15] = test: Antiinflammatory activity in ICR mouse model of carrageenan-induced paw edema assessed as paw edema inhibition rate at 100 mg/kg, po pretreated with compound followed by carrageenan challenge and measured after 1 hr post-treatment by dial thickness gage; assay type: functional; outline: as §2
# Mus musculus [16] = test: Antiinflammatory activity in ICR mouse model of carrageenan-induced paw edema assessed as paw edema inhibition rate at 25 mg/kg, po pretreated with compound followed by carrageenan challenge and measured after 4 hrs post-treatment by dial thickness gage; assay type: functional; settings: 2 h, dose mg/kg 25-100; outline: as §2
# Mus musculus [17] = test: Antiinflammatory activity in ICR mouse model of carrageenan-induced paw edema assessed as paw edema inhibition rate at 100 mg/kg, po pretreated with compound followed by carrageenan challenge and measured after 2 hrs post-treatment by dial thickness gage; assay type: functional; outline: as §2
# Mus musculus [18] = test: Antiinflammatory activity in ICR mouse model of carrageenan-induced paw edema assessed as paw edema inhibition rate at 100 mg/kg, po pretreated with compound followed by carrageenan challenge and measured after 3 hrs post-treatment by dial thickness gage; assay type: functional; outline: as §2
# Mus musculus [19] = test: Antiinflammatory activity in ICR mouse model of carrageenan-induced paw edema assessed as paw edema inhibition rate at 25 mg/kg, po pretreated with compound followed by carrageenan challenge and measured after 1 hr post-treatment by dial thickness gage; assay type: functional; outline: as §2
# Mus musculus [20] = test: Antiinflammatory activity in po dosed ICR mouse model of carrageenan-induced paw edema assessed as paw edema inhibition rate pretreated with compound followed by carrageenan challenge and measured after 4 hrs post-treatment by dial thickness gage; assay type: functional, organism-based; settings: dose mg/kg 25-100, time 4.0 hrs; outline: as §2
# Mus musculus [21] = test: Antiinflammatory activity in ICR mouse model of carrageenan-induced paw edema assessed as paw edema inhibition rate at 50 mg/kg, ig pretreated with compound followed by carrageenan challenge and measured after 4 hrs post-treatment by dial thickness gage; assay type: functional; settings: po; outline: as §2
# Mus musculus [22] = test: Antiinflammatory activity in mouse model of xylene-induced ear swelling assessed as inhibition of swelling by measuring weight of the ear at 100 mg/kg, ig pretreated for 90 mins followed by xylene challenge and measured after 30 mins relative to deoxy-limonin; assay type: functional; settings: time 120 min, 2 h; outline: as §3
structure (smiles),measurement,setting,value
CC(=O)Oc1ccccc1C(=O)O [ASPIRIN],inhibition in vivo at 200 mg/kg,Mus musculus [1],51.5%
CC1(C)O[C@H]2CC(=O)OC[C@]23[C@H]2CC[C@@]4(C)[C@H](c5ccoc5)OC(=O)[C@H]5O[C@]54[C@]2(C)C(=O)C[C@@H]13 [LIMONIN],inhibition in vivo at 50 mg/kg,Mus musculus [2],57.3%
same,inhibition in vivo at 100 mg/kg,Mus musculus [3],14.4%
same,inhibition in vivo at 50 mg/kg,Mus musculus [4],26.3%
same,inhibition in vivo at 70 mg/kg,Mus musculus [5],44.2%
same,inhibition in vivo at 50 mg/kg,Mus musculus [6],22%
COc1ccc2cc([C@H](C)C(=O)O)ccc2c1 [NAPROXEN],inhibition in vivo at 150 mg/kg,Mus musculus [7],25%
COc1ccc(CNCCC2OC(C)(C)[C@@H]3CC(=O)[C@@]4(C)C5=CC(=O)O[C@@H](c6ccoc6)[C@]5(C)CC[C@@H]4C23CO)cc1 (stereo partly drawn),inhibition in vivo at 100 mg/kg,Mus musculus [3],24.8%
same,inhibition in vivo at 70 mg/kg,Mus musculus [5],29.7%
COc1ccc(CCNCCC2OC(C)(C)[C@@H]3CC(=O)[C@]4(C)[C@H](CC[C@@]5(C)[C@H](c6ccoc6)OC(=O)[C@H]6O[C@]654)C23CO)cc1OC (stereo partly drawn),inhibition in vivo at 100 mg/kg,Mus musculus [3],26.7%
same,inhibition in vivo at 70 mg/kg,Mus musculus [5],11.2%
COc1cccc(CCNCCC2OC(C)(C)[C@@H]3CC(=O)[C@]4(C)[C@H](CC[C@@]5(C)[C@H](c6ccoc6)OC(=O)[C@H]6O[C@]654)C23CO)c1 (stereo partly drawn),inhibition in vivo at 100 mg/kg,Mus musculus [3],17%
same,inhibition in vivo at 70 mg/kg,Mus musculus [5],58.7%
COc1ccc(CN2CCC3OC(C)(C)[C@@H]4CC(=O)[C@@]5(C)C6=CC(=O)O[C@@H](c7ccoc7)[C@]6(C)CC[C@@H]5C34C2)cc1 (stereo partly drawn),inhibition in vivo at 100 mg/kg,Mus musculus [3],32.5%
same,inhibition in vivo at 70 mg/kg,Mus musculus [5],40%
CC1(C)OC(CCNCCc2ccc(F)cc2)C2(CO)[C@H]3CC[C@]4(C)C(=CC(=O)O[C@H]4c4ccoc4)[C@]3(C)C(=O)C[C@@H]12 (stereo partly drawn),inhibition in vivo at 100 mg/kg,Mus musculus [3],30%
same,inhibition in vivo at 70 mg/kg,Mus musculus [5],30.1%
COc1ccc2c(c1)c(CC(=O)O)c(C)n2C(=O)c1ccc(Cl)cc1 [INDOMETHACIN],inhibition in vivo at 22 mg/kg,Mus musculus [8],47.5%
same,inhibition in vivo at 22 mg/kg,Mus musculus [9],64.8%
same,inhibition in vivo at 22 mg/kg,Mus musculus [10],60%
same,inhibition in vivo at 22 mg/kg,Mus musculus [11],64.9%
CC1(C)O[C@H]2CC(=O)OC[C@@]23[C@H]1CC(=O)[C@@]1(C)C2=CC(=O)O[C@@H](c4ccoc4)[C@]2(C)CC[C@@H]13,inhibition in vivo at 100 mg/kg,Mus musculus [3],11.2%
same,inhibition in vivo at 70 mg/kg,Mus musculus [5],22.6%
CC1(C)OC2CCN(Cc3ccc(F)cc3)CC23[C@H]2CC[C@]4(C)C(=CC(=O)O[C@H]4c4ccoc4)[C@]2(C)C(=O)C[C@@H]13 (stereo partly drawn),inhibition in vivo at 100 mg/kg,Mus musculus [3],28%
same,inhibition in vivo at 70 mg/kg,Mus musculus [5],40.3%
CC1(C)OC(CCNCc2ccc(F)cc2)C2(CO)[C@H]3CC[C@@]4(C)[C@H](c5ccoc5)OC(=O)[C@H]5O[C@]54[C@]3(C)C(=O)C[C@@H]12 (stereo partly drawn),inhibition in vivo at 100 mg/kg,Mus musculus [3],27.4%
same,inhibition in vivo at 70 mg/kg,Mus musculus [5],63.8%
COc1ccc(CNCCC2OC(C)(C)[C@@H]3CC(=O)[C@]4(C)[C@H](CC[C@@]5(C)[C@H](c6ccoc6)OC(=O)[C@H]6O[C@]654)C23CO)cc1 (stereo partly drawn),inhibition in vivo at 50 mg/kg,Mus musculus [2],44.6%
same,inhibition in vivo at 100 mg/kg,Mus musculus [3],27.3%
same,inhibition in vivo at 50 mg/kg,Mus musculus [4],17.5%
same,inhibition in vivo at 70 mg/kg,Mus musculus [5],81.5%
same,inhibition in vivo at 25 mg/kg,Mus musculus [12],24.6%
same,inhibition in vivo at 25 mg/kg,Mus musculus [13],9.77%
same,inhibition in vivo at 100 mg/kg,Mus musculus [14],32%
same,inhibition in vivo at 100 mg/kg,Mus musculus [15],54.5%
same,inhibition in vivo at 25 mg/kg,Mus musculus [16],5.75%
same,inhibition in vivo at 100 mg/kg,Mus musculus [17],62%
same,inhibition in vivo at 100 mg/kg,Mus musculus [18],41.4%
same,inhibition in vivo at 50 mg/kg,Mus musculus [6],33.3%
same,inhibition in vivo at 25 mg/kg,Mus musculus [19],43.4%
same,inhibition,Mus musculus [20],Dose-dependent effect
same,inhibition in vivo at 50 mg/kg,Mus musculus [21],15.6%
CC1(C)OC(CCNCCc2ccc(F)cc2)C2(CO)[C@H]3CC[C@@]4(C)[C@H](c5ccoc5)OC(=O)[C@H]5O[C@]54[C@]3(C)C(=O)C[C@@H]12 (stereo partly drawn),inhibition in vivo at 100 mg/kg,Mus musculus [3],16.1%
same,inhibition in vivo at 70 mg/kg,Mus musculus [5],55.8%
CC1(C)OC(CCNCc2ccc(F)cc2)C2(CO)[C@H]3CC[C@]4(C)C(=CC(=O)O[C@H]4c4ccoc4)[C@]3(C)C(=O)C[C@@H]12 (stereo partly drawn),inhibition in vivo at 100 mg/kg,Mus musculus [3],29.5%
same,inhibition in vivo at 70 mg/kg,Mus musculus [5],37%
COc1ccc(CCNCCC2OC(C)(C)[C@@H]3CC(=O)[C@@]4(C)C5=CC(=O)O[C@@H](c6ccoc6)[C@]5(C)CC[C@@H]4C23CO)cc1OC (stereo partly drawn),inhibition in vivo at 100 mg/kg,Mus musculus [3],37.9%
same,inhibition in vivo at 70 mg/kg,Mus musculus [5],52.6%
COc1cccc(CCNCCC2OC(C)(C)[C@@H]3CC(=O)[C@@]4(C)C5=CC(=O)O[C@@H](c6ccoc6)[C@]5(C)CC[C@@H]4C23CO)c1 (stereo partly drawn),inhibition in vivo at 50 mg/kg,Mus musculus [2],55.6%
same,inhibition in vivo at 100 mg/kg,Mus musculus [3],51.5%
same,inhibition in vivo at 50 mg/kg,Mus musculus [4],24.1%
same,inhibition in vivo at 70 mg/kg,Mus musculus [5],52.6%
same,fold change (FC),Mus musculus [22],5
same,inhibition in vivo at 25 mg/kg,Mus musculus [12],17.6%
same,inhibition in vivo at 25 mg/kg,Mus musculus [13],12%
same,inhibition in vivo at 100 mg/kg,Mus musculus [14],27.5%
same,inhibition in vivo at 100 mg/kg,Mus musculus [15],59.8%
same,inhibition in vivo at 25 mg/kg,Mus musculus [16],5.43%
same,inhibition in vivo at 100 mg/kg,Mus musculus [17],65.3%
same,inhibition in vivo at 100 mg/kg,Mus musculus [18],35.3%
same,inhibition in vivo at 50 mg/kg,Mus musculus [6],27.3%
same,inhibition in vivo at 25 mg/kg,Mus musculus [19],51.5%
same,inhibition,Mus musculus [20],Dose-dependent effect
